This is an account of results in ChEMBL document CHEMBL1140915, “Second-generation highly potent and selective inhibitors of the hepatitis C virus NS3 serine protease” (J Med Chem, 2009).

Data set [1] can be described thus: Inhibition of HCV NS3 protease in absence of human serum. Further details: species or system Hepacivirus hominis. The gist of the method:
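Continuous enzymatic assay using NS4A-tethered single-chain HCV NS3 serine protease, without human serum. Ki* is the equilibrium constant, which includes the reversible covalent ketone–serine bond. Compounds were tested as P1 diastereomer mixtures (2:1 to 1:2) that equilibrate rapidly under assay conditions.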

A further data set has as its system Hepatitis C virus. Description: Antiviral activity against HCV assessed as inhibition of virus replication by cell based assay in absence of human serum. In kind it is functional, Hepacivirus hominis. The gist of the method:
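Replicon-based cellular assay run without human serum. EC90 is the concentration that inhibits replicon replication by 90%. Compounds were tested as rapidly equilibrating P1 diastereomer mixtures.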

The nature of data set [2]: Selectivity for HCV NS3 protease over human neutrophil elastase. The method, boiled down: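 Compounds were also assayed against human neutrophil elastase. Selectivity is expressed as the HNE/HCV ratio of the two enzyme potencies.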
Data set [3] is described as follows: AUC in rat at 10 mg/kg, po administered with 20% HPBCD. The format is ADME, organism-based. Further details: dose 10 mg/kg, route oral. To be noted: plasma.

As usually defined, the Ki is the dissociation constant of the complex between target and ligand, obtained from inhibition or displacement. A high value points to lower affinity. One may read the EC90 as the point of the concentration-response curve where the effect stands at 90%. With `C=CCNC(=O)C(=O)C(CCCC)NC(=O)[C@@H]1[C@@H]2[C@H](CN1C(=O)[C@@H](NC(=O)NC(CN1C(=O)N(C)C(C)(C)C1=O)C(C)(C)C)C(C)(C)C)C2(C)C` (single isomer, unassigned), in data set [1], the affinity, expressed as Ki, was 8 nM. Further, in the data set with Hepatitis C virus, the concentration for an effect of 90% (EC90) was 60 nM. The Ratio in data set [2] came to 1600.
Taken in the same sequence, the figures for `C=CCNC(=O)C(=O)C(CCCC)NC(=O)[C@@H]1[C@@H]2[C@H](CN1C(=O)[C@@H](NC(=O)N[C@@H](CN1C(=O)c3ccccc3C1=O)C(C)(C)C)C(C)(C)C)C2(C)C` (some centres undefined) were 30 nM, 750 nM and 500.
In the same order, the values of `C=CCNC(=O)C(=O)C(CCCC)NC(=O)[C@@H]1[C@@H]2[C@H](CN1C(=O)[C@@H](NC(=O)N[C@@H](CN1C(=O)CN(C)C1=O)C(C)(C)C)C(C)(C)C)C2(C)C` (some centres undefined) are 19 nM, 250 nM and 1200.
In the same order, the values of `C=CCNC(=O)C(=O)C(CCC)NC(=O)[C@@H]1[C@@H]2[C@H](CN1C(=O)[C@@H](NC(=O)NC(CN1C(=O)CC(C)(C)CC1=O)C(C)(C)C)C(C)(C)C)C2(C)C` (single isomer, unassigned) are 4 nM, 40 nM and 1600.
In data set [1], `C=CCNC(=O)C(=O)C(CCCC)NC(=O)[C@@H]1[C@@H]2[C@H](CN1C(=O)C(NC(=O)NC(CN1C(=O)CC(C)(C)CC1=O)C(C)(C)C)C1Cc3ccccc3C1)C2(C)C` (single isomer, unassigned) came in with a Ki of 4 nM. Moreover, the EC90 in the data set with Hepatitis C virus is 100 nM. Moreover, the Ratio in data set [2] amounted to 1800.
In the same order, the values of `C=CCNC(=O)C(=O)C(CCCC)NC(=O)[C@@H]1[C@@H]2[C@H](CN1C(=O)[C@@H](NC(=O)NC(CN1C(=O)CCC1=O)C(C)(C)C)C(C)(C)C)C2(C)C` (single isomer, unassigned) are 13 nM, 230 nM and 2000.
Taken in the same sequence, the figures for `C=CCNC(=O)C(=O)C(CCCC)NC(=O)[C@@H]1[C@@H]2[C@H](CN1C(=O)[C@@H](NC(=O)NC(CN1C(=O)CN(c3ccccc3)CC1=O)C(C)(C)C)C(C)(C)C)C2(C)C` (single isomer, unassigned) were 12 nM, 100 nM and 90.
Taken in the same sequence, the figures for `C=CCNC(=O)C(=O)C(CCCC)NC(=O)[C@@H]1[C@@H]2[C@H](CN1C(=O)C(NC(=O)NC(CN1C(=O)CC(C)(C)CC1=O)C(C)(C)C)C1(C)Cc3ccccc3C1)C2(C)C` (single isomer, unassigned) were 32 nM, 80 nM and 220.
Consider `C=CCNC(=O)C(=O)C(CC1CCC1)NC(=O)[C@@H]1[C@@H]2[C@H](CN1C(=O)[C@@H](NC(=O)N[C@@H](CN1C(=O)CC(C)(C)CC1=O)C(C)(C)C)C(C)(C)C)C2(C)C` (some centres undefined), for which the Ki in data set [1] is 7 nM. In addition, in the data set with Hepatitis C virus, the 90% effect concentration (EC90) came out at 40 nM. In data set [2], the Ratio is 6400.
Take `C=CCNC(=O)C(=O)C(CCCC)NC(=O)[C@@H]1[C@@H]2[C@H](CN1C(=O)[C@@H](NC(=O)N[C@@H](CN1C(=O)NC(C)(C)C1=O)C(C)(C)C)C(C)(C)C)C2(C)C` (some centres undefined): the Ki in data set [1] was 11 nM. For the same compound, the EC90 with Hepatitis C virus was determined as 250 nM. The Ratio in data set [2] stood at 2500.
In data set [1], `C=CCNC(=O)C(=O)C(CCCC)NC(=O)[C@@H]1[C@@H]2[C@H](CN1C(=O)[C@@H](NC(=O)N[C@@H](CN1C(=O)C3CC3C1=O)C(C)(C)C)C(C)(C)C)C2(C)C` (some centres undefined) displayed an inhibition constant Ki of 5 nM. Further, the EC90 in the data set on Hepatitis C virus is 70 nM. Besides, the Ratio in data set [2] is 9500.
As usually defined, the AUC is the area under the concentration-time curve, a measure of exposure. In the case of `C=CCNC(=O)C(=O)C(CCCC)NC(=O)[C@@H]1[C@@H]2[C@H](CN1C(=O)[C@@H](NC(=O)NC(CN1C(=O)CC(C)(C)CC1=O)C(C)(C)C)C(C)(C)C)C2(C)C` (single isomer, unassigned), the inhibition constant (Ki) in data set [1] is 4 nM. In data set [3], this compound gave an exposure (AUC) of 1.58 µM·h. The EC90 with Hepatitis C virus was determined as 40 nM. The Ratio in data set [2] is 9300.
As for `C#CCCC(NC(=O)[C@@H]1[C@@H]2[C@H](CN1C(=O)[C@@H](NC(=O)NC(CN1C(=O)CC(C)(C)CC1=O)C(C)(C)C)C(C)(C)C)C2(C)C)C(=O)C(=O)NCC=C` (single isomer, unassigned), the Ki in data set [1] is 2 nM. For the same compound, the 90% effect concentration (EC90) in the data set on Hepatitis C virus stood at 40 nM. The Ratio in data set [2] came out at 230.
Taken in the same sequence, the figures for `C=CCNC(=O)C(=O)C(CCCC)NC(=O)[C@@H]1[C@@H]2[C@H](CN1C(=O)C(NC(=O)NC(CN1C(=O)CC(C)(C)CC1=O)C(C)(C)C)C1(C)CCCCC1)C2(C)C` (single isomer, unassigned) were 4 nM, 45 nM and 1000.
In data set [1], `C=CCNC(=O)C(=O)C(CCCC)NC(=O)[C@@H]1[C@@H]2[C@H](CN1C(=O)[C@@H](NC(=O)NC(CN1C(=O)CCN(C)C1=O)C(C)(C)C)C(C)(C)C)C2(C)C` (single isomer, unassigned) yielded a Ki of 7 nM. For the same compound, the concentration for an effect of 90% (EC90) in the data set on Hepatitis C virus was determined as 60 nM. Further, the Ratio in data set [2] was found to be 1400.
For `C=CCNC(=O)C(=O)C(CCCC)NC(=O)[C@@H]1[C@@H]2[C@H](CN1C(=O)[C@@H](NC(=O)NC(CN1C(=O)C3CCC(C3)C1=O)C(C)(C)C)C(C)(C)C)C2(C)C` (single isomer, unassigned), the affinity in data set [1] corresponds to a Ki of 6 nM. For the same compound, the EC90 with Hepatitis C virus is 60 nM. The Ratio in data set [2] turned out to be 7000.
Consider `C=CCNC(=O)C(=O)C(CCC1CC1)NC(=O)[C@@H]1[C@@H]2[C@H](CN1C(=O)[C@@H](NC(=O)NC(CN1C(=O)CC(C)(C)CC1=O)C(C)(C)C)C(C)(C)C)C2(C)C` (single isomer, unassigned), for which the Ki in data set [1] was found to be 7 nM. In data set [3], this compound came in with an AUC of 0.5 µM·h. Moreover, the EC90 in the data set on Hepatitis C virus was 30 nM. Moreover, in data set [2], the Ratio turned out to be 11000.
In data set [1], `CCCCC(NC(=O)[C@@H]1[C@@H]2[C@H](CN1C(=O)[C@@H](NC(=O)NC(CN1C(=O)CC(C)(C)CC1=O)C(C)(C)C)C(C)(C)C)C2(C)C)C(=O)C(=O)NCC` (single isomer, unassigned) yielded an inhibition constant Ki of 13 nM. Besides, the concentration for an effect of 90% (EC90) with Hepatitis C virus turned out to be 70 nM. In addition, in data set [2], the Ratio was found to be 8200.
`C=CCNC(=O)C(=O)C(CCCC)NC(=O)[C@@H]1[C@@H]2[C@H](CN1C(=O)[C@@H](NC(=O)N[C@@H](CN1C(=O)CCC(C)(C)C1=O)C(C)(C)C)C(C)(C)C)C2(C)C` (some centres undefined) showed an inhibition constant (Ki) in data set [1] of 7 nM. Moreover, the EC90 in the data set with Hepatitis C virus stood at 35 nM. Further, the Ratio in data set [2] came out at 3100.
As to `CCCCC(NC(=O)[C@@H]1[C@@H]2[C@H](CN1C(=O)[C@@H](NC(=O)N[C@@H](CN1C(=O)CC(C)(C)CC1=O)C(C)(C)C)C(C)(C)C)C2(C)C)C(=O)C(=O)NC1CC1` (some centres undefined), in data set [1], the Ki is 5 nM. In addition, the EC90 with Hepatitis C virus was 30 nM. Moreover, in data set [2], the Ratio came out at 6100.
`CCCCC(NC(=O)[C@@H]1[C@@H]2[C@H](CN1C(=O)[C@@H](NC(=O)N[C@@H](CN1C(=O)CC(C)(C)CC1=O)C(C)(C)C)C(C)(C)C)C2(C)C)C(=O)C(=O)NCc1ccccn1` (some centres undefined): the Ki in data set [1] is 22 nM. Also, the EC90 in the data set with Hepatitis C virus amounted to 80 nM. The Ratio in data set [2] worked out at 2500.
Taken in the same sequence, the figures for `C=CCNC(=O)C(=O)C(CCCC)NC(=O)[C@@H]1[C@@H]2[C@H](CN1C(=O)[C@@H](NC(=O)NC(CN1C(=O)COCC1=O)C(C)(C)C)C(C)(C)C)C2(C)C` (single isomer, unassigned) were 8 nM, 500 nM and 7200.
In data set [1], `CCCCC(NC(=O)[C@@H]1[C@@H]2[C@H](CN1C(=O)[C@@H](NC(=O)N[C@@H](CN1C(=O)CC(C)(C)CC1=O)C(C)(C)C)C(C)(C)C)C2(C)C)C(=O)C(=O)NCc1ccccc1` (some centres undefined) displayed a Ki of 14 nM. In addition, the EC90 in the data set on Hepatitis C virus came to 40 nM. For the same compound, the Ratio in data set [2] was 1100.
In the same order, the values of `C=CCNC(=O)C(=O)C(CCCC)NC(=O)[C@@H]1[C@@H]2[C@H](CN1C(=O)[C@@H](NC(=O)NC(CN1C(=O)CCNC1=O)C(C)(C)C)C(C)(C)C)C2(C)C` (single isomer, unassigned) are 4 nM, 150 nM and 4300.
In the same order, the values of `C=CCNC(=O)C(=O)C(CCCC)NC(=O)[C@@H]1[C@@H]2[C@H](CN1C(=O)[C@@H](NC(=O)NC(CN1C(=O)CNC1=O)C(C)(C)C)C(C)(C)C)C2(C)C` (single isomer, unassigned) are 8 nM, 1000 nM and 1200.
Taken in the same sequence, the figures for `CCCCC(NC(=O)[C@@H]1[C@@H]2[C@H](CN1C(=O)[C@@H](NC(=O)NC(CN1C(=O)CC(C)(C)CC1=O)C(C)(C)C)C(C)(C)C)C2(C)C)C(=O)C(=O)NCc1cccs1` (single isomer, unassigned) were 12 nM, 100 nM and 900.
For the compound `CCCCC(NC(=O)[C@@H]1[C@@H]2[C@H](CN1C(=O)[C@@H](NC(=O)NC(CN1C(=O)CC(C)(C)CC1=O)C(C)(C)C)C(C)(C)C)C2(C)C)C(=O)C(=O)NCCC` (single isomer, unassigned), the inhibitory constant (Ki) in data set [1] was determined as 21 nM. The concentration for an effect of 90% (EC90) in the data set with Hepatitis C virus came to 80 nM. In data set [2], the Ratio was 910.
Taken in the same sequence, the figures for `C=CCNC(=O)C(=O)C(CCCC)NC(=O)[C@@H]1[C@@H]2[C@H](CN1C(=O)[C@@H](NC(=O)NC(CN1C(=O)CC(C)(CC)CC1=O)C(C)(C)C)C(C)(C)C)C2(C)C` (single isomer, unassigned) were 8 nM, 40 nM and 2500.
As to `C=CCNC(=O)C(=O)C(CCCC)NC(=O)[C@@H]1[C@@H]2[C@H](CN1C(=O)[C@@H](NC(=O)NC(CN1C(=O)CC3(CCCC3)CC1=O)C(C)(C)C)C(C)(C)C)C2(C)C` (single isomer, unassigned), the affinity in data set [1], expressed as Ki, was 6 nM. In addition, in the data set with Hepatitis C virus, the EC90 was found to be 200 nM. The Ratio in data set [2] is 3800.
